Measurements reported in ChEMBL document CHEMBL1139738, “Pyridine-3-propanoic acids: Discovery of dual PPARalpha/gamma agonists as antidiabetic agents” (Bioorg Med Chem Lett, 2006).

What was measured:
[1] = molecular target: T1, Peroxisome proliferator-activated receptor alpha (Homo sapiens) (UniProt Q07869); assay: Agonist activity at human PPAR alpha in a HepG2 cells by PPAR-GAL4 transactivation assay relative to GW-2331; type: functional, cell-based
T1 sequence (whole entry): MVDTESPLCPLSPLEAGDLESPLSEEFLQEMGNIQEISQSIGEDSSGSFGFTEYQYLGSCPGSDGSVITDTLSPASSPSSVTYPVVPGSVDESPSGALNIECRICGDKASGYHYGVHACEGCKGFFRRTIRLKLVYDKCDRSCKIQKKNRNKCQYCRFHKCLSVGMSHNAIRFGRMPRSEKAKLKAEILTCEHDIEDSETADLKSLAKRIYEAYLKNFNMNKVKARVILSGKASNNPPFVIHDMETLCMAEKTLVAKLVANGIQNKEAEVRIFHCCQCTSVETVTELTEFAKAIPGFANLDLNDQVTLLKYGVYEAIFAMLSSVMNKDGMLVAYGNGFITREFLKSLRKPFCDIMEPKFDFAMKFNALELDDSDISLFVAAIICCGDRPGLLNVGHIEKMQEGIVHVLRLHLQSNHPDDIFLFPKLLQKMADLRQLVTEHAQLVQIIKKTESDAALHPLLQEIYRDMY

[2] = molecular target: T2, Peroxisome proliferator-activated receptor gamma (Homo sapiens, UniProt P37231); assay: Agonist activity at human PPAR gamma in a HepG2 cells by PPAR-GAL4 transactivation assay; type: functional, cell-based
T2 sequence (P37231 whole entry): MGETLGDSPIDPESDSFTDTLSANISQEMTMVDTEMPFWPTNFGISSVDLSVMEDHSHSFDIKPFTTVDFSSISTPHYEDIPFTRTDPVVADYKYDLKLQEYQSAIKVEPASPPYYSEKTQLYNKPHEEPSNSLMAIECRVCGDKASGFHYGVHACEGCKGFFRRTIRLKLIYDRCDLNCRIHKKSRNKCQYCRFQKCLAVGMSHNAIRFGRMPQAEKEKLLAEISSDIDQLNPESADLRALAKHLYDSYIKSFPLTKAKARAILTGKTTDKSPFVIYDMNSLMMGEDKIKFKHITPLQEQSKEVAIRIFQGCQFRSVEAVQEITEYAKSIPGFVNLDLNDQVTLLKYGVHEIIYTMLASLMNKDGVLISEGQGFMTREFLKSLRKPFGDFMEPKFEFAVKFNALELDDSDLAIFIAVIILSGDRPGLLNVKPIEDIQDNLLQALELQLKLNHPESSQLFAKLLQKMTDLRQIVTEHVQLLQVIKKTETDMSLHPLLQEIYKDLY

[3] = molecular target: T3, Peroxisome proliferator-activated receptor alpha (Homo sapiens, UniProt Q07869); assay: Agonist activity at human PPAR alpha in a HepG2 cells by PPAR-GAL4 transactivation assay; type: functional, cell-based
T3 sequence (Q07869 whole entry): T1 sequence (whole entry)

[4] = molecular target: T3, Peroxisome proliferator-activated receptor alpha; assay: Displacement of radiolabeled GW-2331 from human PPAR alpha by SPA binding assay
[5] = molecular target: T2, Peroxisome proliferator-activated receptor gamma; assay: Displacement of radiolabeled darglitazone from human PPAR gamma by SPA binding assay
Mus musculus [6] = assay: Reduction of plasma glucose in orally dosed db/db mouse at 0.03 mg/kg after 8 days relative to control; type: functional; design: scale not given: the % may be the effect or the level left; conditions: route oral
Outline: (§1)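 Male db/db mice, 7 weeks old, with lean controls, given vehicle or compound by oral gavage once daily for 8 days. Plasma glucose, triglycerides, hematocrit and body weight measured before dosing on day −1 and 2 h post-dose on day 8. Percent change is expressed versus vehicle control, with significance at p < 0.05.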

Mus musculus [7] = assay: Reduction of plasma triglycerides in orally dosed db/db mouse at 0.03 mg/kg after 8 days relative to control; type: functional; design: scale not given: the % may be the effect or the level left; conditions: route oral; outline: as §1
Mus musculus [8] = assay: Reduction of hematocrit in orally dosed db/db mouse at 0.03 mg/kg after 8 days relative to control; type: functional; design: scale not given: the % may be the effect or the level left; conditions: route oral; outline: as §1
[9] = Oral bioavailability in Sprague-Dawley rat; type: ADME, organism-based; conditions: in vivo
Outline: (§2)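 Pharmacokinetics in male Sprague–Dawley rats given iv and oral doses. Outputs are iv clearance (mL/min/kg), oral half-life, dose-normalized oral AUC (h μg/mL) and oral bioavailability (%).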

Mus musculus [10] = assay: Reduction of plasma triglycerides in orally dosed db/db mouse at 1 mg/kg after 8 days relative to control; type: functional; design: scale not given: the % may be the effect or the level left; conditions: route oral; outline: as §1
[11] = Clearance in iv dosed Sprague-Dawley rat; type: ADME, organism-based; conditions: in vivo; outline: as §2
Mus musculus [12] = assay: Increase in body weight in orally dosed db/db mouse at 0.03 mg/kg after 8 days relative to control; type: functional; conditions: route oral; outline: as §1
Mus musculus [13] = assay: Reduction of hematocrit in orally dosed db/db mouse at 1 mg/kg after 8 days relative to control; type: functional; design: scale not given: the % may be the effect or the level left; conditions: route oral; outline: as §1
Mus musculus [14] = assay: Increase in body weight in orally dosed db/db mouse at 1 mg/kg after 8 days relative to control; type: functional; conditions: route oral; outline: as §1
Mus musculus [15] = assay: Reduction of plasma glucose in orally dosed db/db mouse at 1 mg/kg after 8 days relative to control; type: functional; design: scale not given: the % may be the effect or the level left; conditions: route oral; outline: as §1
[16] = Half life in orally dosed Sprague-Dawley rat; type: ADME, organism-based; conditions: in vivo, po; outline: as §2
[17] = molecular target: T4, Peroxisome proliferator-activated receptor gamma (Homo sapiens) (UniProt P37231); assay: Displacement of radiolabeled darglitazone from human PPAR gamma at 100 uM by SPA assay
T4 sequence (whole entry): T2 sequence (P37231 whole entry)
Outline: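 Scintillation proximity assay on human PPARγ using radiolabelled darglitazone as the displaced ligand, following published procedures. Single-concentration lines report percent displacement at the stated test concentration; Ki was determined for compounds with a full curve.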

[18] = molecular target: T1, Peroxisome proliferator-activated receptor alpha (Homo sapiens); assay: Displacement of radiolabeled GW-2331 from human PPAR alpha by SPA assay at 11 uM
Outline: (§3)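 Scintillation proximity assay on human PPARα using radiolabelled GW2331 as the displaced ligand, following published procedures. Single-concentration lines report percent displacement at the stated test concentration; Ki was determined for compounds with a full curve.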

[19] = molecular target: T1, Peroxisome proliferator-activated receptor alpha (Homo sapiens); assay: Displacement of radiolabeled GW-2331 from human PPAR alpha by SPA assay at 100 uM; outline: as §3
Mus musculus [20] = assay: Increase in body weight in orally dosed db/db mouse at 10 mg/kg in a 8 day study; type: functional; conditions: route oral; outline: as §1
Mus musculus [21] = assay: Reduction of plasma glucose in orally dosed db/db mouse at 10 mg/kg after 8 days relative to control; type: functional; design: scale not given: the % may be the effect or the level left; conditions: route oral; outline: as §1
Mus musculus [22] = assay: Reduction of plasma triglycerides in orally dosed db/db mouse at 10 mg/kg after 8 days relative to control; type: functional; design: scale not given: the % may be the effect or the level left; conditions: route oral; outline: as §1
Mus musculus [23] = assay: Reduction of hematocrit in orally dosed db/db mouse at 10 mg/kg after 8 days relative to control; type: functional; design: scale not given: the % may be the effect or the level left; conditions: route oral; outline: as §1

Compound	%max [1] [%]	EC50 [3] [nM]	Ki [4] [nM]	further results
Cc1oc(-c2ccc(C#N)cc2)nc1CCOc1ccc(CC2(C(=O)O)CCCO2)cn1 (stereo not given)	167	31	314	EC50 [2]: 28 nM; Ki [5]: 334 nM
Cc1oc(-c2ccccc2)nc1CCOc1ccc(C[C@]2(C(=O)O)CCCO2)cn1	89	165	32	Activity (Mus musculus [6]): 37%; Activity (Mus musculus [7]): 67%; Activity (Mus musculus [8]): 7.2%; bioavailability [9]: 59%; Activity (Mus musculus [10]): 147%; clearance [11]: 2.5 mL/min/kg; Activity (Mus musculus [12]): 11.7%; Activity (Mus musculus [13]): 8.7%; Activity (Mus musculus [14]): 15.7%; Activity (Mus musculus [15]): 99%; half-life [16]: 4.7 h
Cc1ccc(-c2nc(CCOc3ccc(CC4(C(=O)O)CCCO4)cn3)c(C)o2)cc1 (stereo not given)	84	23	31	
Cc1oc(-c2ccccc2)nc1CCCOc1ccc(CC2(C(=O)O)CCCO2)cn1 (stereo not given)			1840	Ki [5]: 810 nM
CCOC(Cc1ccc(OCCc2nc(-c3ccccc3)oc2C)nc1)C(=O)O (stereo not given)	96	33	43	
Cc1oc(-c2ccccc2)nc1CCOc1ccc(CC2(C(=O)O)CCCO2)cn1 (stereo not given)	106	48	78	
Cc1oc(-c2cccc(Cl)c2)nc1CCOc1ccc(CC2(C(=O)O)CCCO2)cn1 (stereo not given)	117	46	99	
CN(CCOc1ccc(CC2SC(=O)NC2=O)cc1)c1ccccn1 (stereo not given)	6			
COC(Cc1ccc(OCCc2nc(-c3ccccc3)oc2C)nc1)C(=O)O (stereo not given)	95	83	180	
Cc1oc(-c2ccccc2)nc1CCOc1ccc(CC2(C(=O)O)CCOCC2)cn1				Activity [17]: 32%; inhibition [18]: 2%
Cc1oc(-c2ccccc2)nc1CCOc1ccc(CC2(C(=O)O)CCC2)cn1	94	238	633	EC50 [2]: 125 nM; Ki [5]: 394 nM
Cc1oc(-c2ccccc2)nc1CCOc1ccc(CC2(C(=O)O)CCCCC2)cn1			8300	
COC(Cc1ccc(OCCc2ccc(Oc3cccc(Cl)c3)cc2C)nc1)C(=O)O (stereo not given)	100	133	13	EC50 [2]: 50 nM; Ki [5]: 15 nM
Cc1oc(-c2ccccc2)nc1CCOc1ccc(CC2(C(=O)O)CCOC2)cn1 (stereo not given)				Ki [5]: 17000 nM; inhibition [19]: 33%
Cc1oc(-c2ccccc2)nc1CCOc1ccc(CC(C)(C)C(=O)O)cn1	112	534	6800	
CCOC(CC)(Cc1ccc(OCCc2nc(-c3ccccc3)oc2C)nc1)C(=O)O (stereo not given)	64	4670	15100	EC50 [2]: 2810 nM; Ki [5]: 14400 nM

Compound	%max [1] [%]	EC50 [3] [nM]	Ki [4] [nM]	further results
CCCC(Cc1ccc(OCCc2nc(-c3ccccc3)oc2C)nc1)C(=O)O (stereo not given)	92	770	880	
Cc1oc(-c2ccc(C(F)(F)F)cc2)nc1CCOc1ccc(CC2(C(=O)O)CCCO2)cn1 (stereo not given)	143	11	21	
Cc1oc(-c2ccccc2)nc1CCOc1ccc(CC(C(=O)O)C(C)C)cn1 (stereo not given)	93	426	4100	
Cc1oc(-c2ccccc2)nc1CCOc1ccc(CC(CC(C)C)C(=O)O)cn1 (stereo not given)	98	1720	430	EC50 [2]: 1650 nM; Ki [5]: 360 nM
Cc1oc(-c2ccccc2)nc1CCOc1ccc(CC(C)C(=O)O)cn1 (stereo not given)	93	287	3000	
COC(C)(Cc1ccc(OCCc2nc(-c3ccccc3)oc2C)nc1)C(=O)O (stereo not given)	106	144	330	
Cc1oc(-c2ccccc2)nc1CCOc1ccc(CC2(C(=O)O)CCCCO2)cn1 (stereo not given)	96	228	78	
Cc1oc(-c2cccc(C(F)(F)F)c2)nc1CCOc1ccc(CC2(C(=O)O)CCCO2)cn1 (stereo not given)	81	8	100	
COc1ccc(-c2nc(CCOc3ccc(CC4(C(=O)O)CCCO4)cn3)c(C)o2)cc1 (stereo not given)	96	486	65	
Cc1oc(-c2ccccc2)nc1CCOc1ccc(CC2(C(=O)O)CC2)cn1	39	6150		inhibition [19]: 44%
Cc1oc(-c2ccc(Cl)cc2)nc1CCOc1ccc(CC2(C(=O)O)CCCO2)cn1 (stereo not given)	87	10	14	
Cc1oc(-c2ccccc2)nc1CCOc1ccc(CC(C(=O)O)C(C)(C)C)cn1 (stereo not given)			9400	Ki [5]: 12000 nM
COc1cccc(-c2nc(CCOc3ccc(CC4(C(=O)O)CCCO4)cn3)c(C)o2)c1 (stereo not given)	104	90	215	
Cc1cccc(-c2nc(CCOc3ccc(CC4(C(=O)O)CCCO4)cn3)c(C)o2)c1 (stereo not given)	86	134	277	
CO[C@@](C)(Cc1ccc(OCCc2nc(-c3ccccc3)oc2C)nc1)C(=O)O	99	111	570	Activity (Mus musculus [20]): 16.8%; Activity (Mus musculus [21]): 106%; bioavailability [9]: 87%; Activity (Mus musculus [10]): 177%; clearance [11]: 2.2 mL/min/kg; Activity (Mus musculus [22]): 205%; Activity (Mus musculus [13]): 3.8%; Activity (Mus musculus [14]): 13.2%; Activity (Mus musculus [23]): 7.2%; Activity (Mus musculus [15]): 88%; half-life [16]: 9.7 h
CCC(Cc1ccc(OCCc2nc(-c3ccccc3)oc2C)nc1)C(=O)O (stereo not given)	106	150	1300	
